Drawing on ChEMBL document CHEMBL1146666, “N-[1-Aryl-2-(1-imidazolo)ethyl]-guanidine derivatives as potent inhibitors of the bovine mitochondrial F1F0 ATP hydrolase” (Bioorg Med Chem Lett, 2004), this text covers IC50 for 19 compounds.

Bounds are passed on as bounds.

The target of test [1] is T1, Mitochondrial complex V; ATP synthase (Bos taurus, UniProt P00829+P05630+P05631+P05632). As to the kind of experiment: Inhibitory activity against bovine mitochondrial F1F0-ATP synthase. It is filed as protein-complex assay. The essentials:
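Synthase direction read as the rise in A340 in a hexokinase:glucose-6-phosphate dehydrogenase coupled assay.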

Test [2] has as its target T1, Mitochondrial complex V; ATP synthase. As to the kind of experiment: Inhibitory activity against bovine mitochondrial F1F0 ATP hydrolase. It is filed as protein-complex assay.

T1 sequence (P05632 whole entry): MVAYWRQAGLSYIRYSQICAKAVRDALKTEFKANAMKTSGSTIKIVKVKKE
T1 sequence (P00829 whole entry): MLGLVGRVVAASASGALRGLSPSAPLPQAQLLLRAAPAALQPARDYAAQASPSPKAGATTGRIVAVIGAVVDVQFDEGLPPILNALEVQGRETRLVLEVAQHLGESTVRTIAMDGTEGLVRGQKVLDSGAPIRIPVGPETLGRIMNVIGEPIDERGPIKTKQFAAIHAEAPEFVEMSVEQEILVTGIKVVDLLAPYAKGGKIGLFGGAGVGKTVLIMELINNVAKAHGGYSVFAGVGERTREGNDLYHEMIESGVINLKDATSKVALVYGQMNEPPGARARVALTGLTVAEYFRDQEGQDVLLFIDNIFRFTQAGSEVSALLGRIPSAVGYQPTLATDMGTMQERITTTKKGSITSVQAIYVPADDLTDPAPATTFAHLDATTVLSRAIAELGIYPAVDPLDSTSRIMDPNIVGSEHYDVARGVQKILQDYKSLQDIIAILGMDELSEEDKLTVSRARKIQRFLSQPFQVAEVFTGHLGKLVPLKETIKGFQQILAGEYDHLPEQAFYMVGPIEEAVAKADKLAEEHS
T1 sequence (P05631 whole entry): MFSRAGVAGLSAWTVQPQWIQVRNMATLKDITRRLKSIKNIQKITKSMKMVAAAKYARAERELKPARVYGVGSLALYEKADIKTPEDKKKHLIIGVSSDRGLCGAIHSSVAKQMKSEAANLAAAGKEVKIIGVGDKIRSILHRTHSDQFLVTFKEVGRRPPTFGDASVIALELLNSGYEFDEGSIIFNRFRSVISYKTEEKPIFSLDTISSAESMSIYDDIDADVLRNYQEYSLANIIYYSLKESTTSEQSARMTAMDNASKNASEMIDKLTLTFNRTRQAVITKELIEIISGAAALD
T1 sequence (P05630 whole entry): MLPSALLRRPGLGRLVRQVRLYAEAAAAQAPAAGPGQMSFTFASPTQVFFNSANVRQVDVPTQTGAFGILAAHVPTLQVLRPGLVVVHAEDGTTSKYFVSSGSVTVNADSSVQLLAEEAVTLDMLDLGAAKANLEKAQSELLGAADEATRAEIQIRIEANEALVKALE

What is called IC50 is the point on the concentration scale where inhibition reaches its midpoint. Read a low IC50 as inhibition by little substance. Consider `Cc1ccc(C(Cn2ccnc2)OC(=S)Nc2ccc(Cl)cc2)c(C)c1` (configuration not stated), for which the IC50 in test [1] was above 100 µM; in test [2], 31.4 µM.
Turning to `S=C(Nc1ccc(Cl)cc1Cl)OC(Cn1ccnc1)c1ccc(Cl)cc1Cl` (configuration not stated), the IC50 is above 100 µM in test [1] and 0.03 µM in test [2].
Take `N#CN/C(=N\C(Cn1ccnc1)c1ccc(Cl)cc1Cl)Nc1cccc(Cl)c1Cl` (configuration not stated): the half-maximal inhibitory concentration (IC50) in test [1] is above 100 µM; in test [2], 2.49 µM.
The matching figures for `O=C(Nc1ccc(Cl)cc1Cl)OC(Cn1ccnc1)c1ccc(Cl)cc1Cl` (configuration not stated): above 100 µM and 6.77 µM.
Taken in the same sequence, the figures for `N#CN/C(=N/c1ccc(Cl)cc1Cl)NC(Cn1ccnc1)c1ccc(Cl)cc1Cl` (configuration not stated) were above 100 µM and 0.6 µM.
Taken in the same sequence, the figures for `CCC(=O)C(Nc1ccc(Cl)cc1)NC(Cn1ccnc1)c1ccc(Cl)cc1Cl` (configuration not stated) were above 100 µM and 2.27 µM.
With `Cc1ccc(NC(=S)OC(Cn2ccnc2)c2ccc(Cl)cc2Cl)c(C)c1` (configuration not stated), the IC50 was above 100 µM in test [1] and 0.23 µM in test [2].
In the case of `O=C(c1ccc(Cl)cc1)C(Nc1ccc(Cl)cc1)NC(Cn1ccnc1)c1ccc(Cl)cc1Cl` (configuration not stated), the IC50 in test [1] is above 100 µM; in test [2] it was 0.082 µM.
Taken in the same sequence, the figures for `N#CN/C(=N\C(Cn1ccnc1)c1cc(C(F)(F)F)ccc1C(F)(F)F)Nc1ccc(Cl)cc1Cl` (configuration not stated) were above 100 µM and 0.71 µM.
Taken in the same sequence, the figures for `N#CN/C(=N/c1cccc(Cl)c1)NC(Cn1ccnc1)c1ccc(Cl)cc1Cl` (configuration not stated) were above 100 µM and 9.17 µM.
The matching figures for `Cc1ccc(NC(=S)OC(Cn2ccnc2)c2ccc(Cl)cc2Cl)cc1` (configuration not stated): above 100 µM and 0.66 µM.
On to `N#Cc1ccc(C(=O)C(Nc2ccc(Cl)cc2)NC(Cn2ccnc2)c2ccc(Cl)cc2Cl)cc1` (configuration not stated), for which the results for the IC50 in test [1] and in test [2] were above 100 µM and 0.28 µM, respectively.
Taken in the same sequence, the figures for `N#CN/C(=N\C(Cn1ccnc1)c1ccc(Cl)cc1Cl)Nc1ccc(Cl)cc1` (configuration not stated) were above 100 µM and 8.8 µM.
Taken in the same sequence, the figures for `S=C(Nc1ccc(Cl)cc1Cl)NC(Cn1ccnc1)c1ccc(Cl)cc1Cl` (configuration not stated) were above 100 µM and 2.41 µM.
Taken in the same sequence, the figures for `S=C(Nc1ccccc1)OC(Cn1ccnc1)c1ccc(Cl)cc1Cl` (configuration not stated) were above 100 µM and 3.6 µM.
For the compound `S=C(Nc1ccc(Cl)cc1)OC(Cn1ccnc1)c1ccc(Cl)cc1Cl` (configuration not stated), the half-inhibitory concentration (IC50) in test [1] is above 100 µM; in test [2], 0.43 µM.
In the case of `N#CN=C(Nc1ccccc1Cl)NC(Cn1ccnc1)c1ccc(Cl)cc1Cl` (configuration not stated), the figures for the IC50 in test [1] and in test [2] were above 100 µM and 2.23 µM, respectively.
Regarding `N#Cc1cccc(C(=O)C(Nc2ccc(Cl)cc2)NC(Cn2ccnc2)c2ccc(Cl)cc2Cl)c1` (stereo in doubt; 19a), inhibition in test [2] was half-maximal at 0.033 µM (IC50).
As to `N#Cc1cccc(C(=O)C(Nc2ccc(Cl)cc2)NC(Cn2ccnc2)c2ccc(Cl)cc2Cl)c1` (stereo in doubt; form 1), the IC50 in test [1] and in test [2] was above 100 µM each time.
